Common to all, as to type: ADME
The nature of data set [1]: Drug metabolism in human intestine microsomes assessed as 17-epiestriol-17-glucuronide formation after 15 to 60 mins by Michaelis-Menten equation analysis in presence of UDPGA. The procedure, abridged: (§1)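 Pooled human intestine microsomes (6 donors), 0.5 or 10 µg, with alamethicin at 5% of total protein. Incubated with 50 mM phosphate pH 7.4, 10 mM MgCl₂, 5 mM UDPGA and 10% DMSO for 15–60 min at 37°C. Each glucuronide regioisomer quantified by HPLC, in triplicate, with substrate consumption at or below 10%.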

Data set [2] has as its target T1, UDP-glucuronosyltransferase 2B15 (Homo sapiens, UniProt P54855).
T1 sequence (P54855 whole entry): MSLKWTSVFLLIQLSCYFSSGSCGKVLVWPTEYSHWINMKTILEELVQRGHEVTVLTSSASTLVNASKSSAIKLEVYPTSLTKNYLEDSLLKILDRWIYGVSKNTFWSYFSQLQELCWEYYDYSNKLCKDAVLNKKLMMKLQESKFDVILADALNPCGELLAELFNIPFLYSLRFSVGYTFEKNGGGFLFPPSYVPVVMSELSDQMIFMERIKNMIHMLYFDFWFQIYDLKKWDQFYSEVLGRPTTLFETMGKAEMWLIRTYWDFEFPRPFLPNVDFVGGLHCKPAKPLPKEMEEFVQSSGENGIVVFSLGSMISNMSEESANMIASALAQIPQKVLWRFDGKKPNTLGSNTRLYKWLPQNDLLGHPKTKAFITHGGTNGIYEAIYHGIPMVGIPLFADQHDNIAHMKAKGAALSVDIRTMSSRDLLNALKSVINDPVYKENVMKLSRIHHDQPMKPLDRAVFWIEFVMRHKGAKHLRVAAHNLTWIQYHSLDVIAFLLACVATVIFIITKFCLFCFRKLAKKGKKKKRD
Put plainly: Drug metabolism assessed as recombinant human C-terminal […]-mediated 16-epiestriol-3-glucuronide formation after 15 to 60 mins by Michaelis-Menten equation analysis in presence of UDPGA. The note with it: recombinant enzyme.

The target of data set [3] is T2, UDP-glucuronosyltransferase 1A1 (Homo sapiens, UniProt P22309).
T2 sequence (P22309 whole entry): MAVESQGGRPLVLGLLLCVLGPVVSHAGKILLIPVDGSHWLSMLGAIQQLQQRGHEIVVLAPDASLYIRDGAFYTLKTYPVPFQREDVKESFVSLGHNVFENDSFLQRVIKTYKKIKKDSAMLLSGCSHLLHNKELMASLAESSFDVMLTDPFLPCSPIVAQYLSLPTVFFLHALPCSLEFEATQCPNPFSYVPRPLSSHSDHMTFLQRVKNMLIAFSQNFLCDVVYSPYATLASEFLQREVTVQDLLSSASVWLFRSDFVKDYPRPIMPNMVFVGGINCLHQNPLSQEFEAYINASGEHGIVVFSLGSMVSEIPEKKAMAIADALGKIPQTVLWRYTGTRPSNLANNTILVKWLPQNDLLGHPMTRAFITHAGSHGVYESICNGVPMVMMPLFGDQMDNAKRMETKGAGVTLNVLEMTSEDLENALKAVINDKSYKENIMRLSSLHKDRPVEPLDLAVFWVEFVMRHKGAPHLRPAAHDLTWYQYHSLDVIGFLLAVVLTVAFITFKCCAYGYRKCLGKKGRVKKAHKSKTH
Put plainly: Drug metabolism assessed as recombinant human C-terminal His-tagged UGT1A1-mediated 16-epiestriol-3-glucuronide formation after 15 to 60 mins by Michaelis-Menten equation analysis in presence of UDPGA. The note with it: recombinant enzyme.

Data set [4] in a line: Drug metabolism in human intestine microsomes assessed as 16-epiestriol-17-glucuronide formation after 15 to 60 mins by Michaelis-Menten equation analysis in presence of UDPGA. In a few lines:
as §1

Data set [5] concerns the target UDP-glucuronosyltransferase 1A10 (Homo sapiens, UniProt Q9HAW8, F93G). Put plainly: Drug metabolism assessed as human UGT1A10 F93G mutant-mediated estradiol-3-glucuronide formation at 200 uM after 15 to 60 mins by HPLC analysis in presence of UDPGA. The procedure, abridged:
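Screening at a single substrate concentration of 200 μM, in triplicate. The reaction used 5 or 50 µg of UGT-enriched insect cell membranes in 50 mM phosphate pH 7.4 with 10 mM MgCl₂ and 5 mM UDPGA, 10% final DMSO. Incubation was 15–60 min at 37°C. Perchloric acid stopped the reaction and supernatants were analysed by HPLC. Controls lacked UDPGA. Rates were normalized to relative UGT expression level.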

The target of data set [6] is T3, UDP-glucuronosyltransferase 1A4 (Homo sapiens, UniProt P22310).
T3 sequence (P22310 whole entry): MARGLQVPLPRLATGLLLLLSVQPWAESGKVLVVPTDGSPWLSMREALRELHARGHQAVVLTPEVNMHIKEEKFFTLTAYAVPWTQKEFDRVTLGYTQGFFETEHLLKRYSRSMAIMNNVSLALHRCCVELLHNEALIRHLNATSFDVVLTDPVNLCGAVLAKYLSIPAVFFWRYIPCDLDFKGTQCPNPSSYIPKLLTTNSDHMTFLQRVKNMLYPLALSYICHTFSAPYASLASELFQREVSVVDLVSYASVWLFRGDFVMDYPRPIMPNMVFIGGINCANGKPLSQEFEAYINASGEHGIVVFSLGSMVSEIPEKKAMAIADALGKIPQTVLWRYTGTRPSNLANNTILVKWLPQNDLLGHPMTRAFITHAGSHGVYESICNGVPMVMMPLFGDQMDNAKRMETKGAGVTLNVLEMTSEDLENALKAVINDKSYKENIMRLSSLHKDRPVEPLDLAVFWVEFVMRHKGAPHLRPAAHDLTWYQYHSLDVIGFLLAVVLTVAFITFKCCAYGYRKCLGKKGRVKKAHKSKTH
In words: Drug metabolism assessed as recombinant human C-terminal His-tagged UGT1A4-mediated estriol-16-glucuronide formation after 15 to 60 mins by Michaelis-Menten equation analysis in presence of UDPGA. The note with it: recombinant enzyme.

UDP-glucuronosyltransferase 1A10, sequence (Q9HAW8 26-530 F93G limits assumed): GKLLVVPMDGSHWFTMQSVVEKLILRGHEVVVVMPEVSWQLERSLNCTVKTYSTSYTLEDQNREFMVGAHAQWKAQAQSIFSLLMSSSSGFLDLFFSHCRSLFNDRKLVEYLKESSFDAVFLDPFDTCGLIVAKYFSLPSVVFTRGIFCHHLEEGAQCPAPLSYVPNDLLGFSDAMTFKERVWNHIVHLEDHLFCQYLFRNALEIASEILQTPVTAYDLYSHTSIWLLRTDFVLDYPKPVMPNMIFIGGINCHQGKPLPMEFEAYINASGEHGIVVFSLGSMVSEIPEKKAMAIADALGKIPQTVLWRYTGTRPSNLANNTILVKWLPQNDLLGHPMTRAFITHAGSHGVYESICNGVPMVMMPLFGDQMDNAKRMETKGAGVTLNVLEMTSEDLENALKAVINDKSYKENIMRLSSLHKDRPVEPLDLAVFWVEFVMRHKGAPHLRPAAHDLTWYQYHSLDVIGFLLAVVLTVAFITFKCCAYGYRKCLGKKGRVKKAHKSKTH

`C[C@]12CC[C@@H]3c4ccc(O)cc4CC[C@H]3[C@@H]1C[C@@H](O)[C@H]2O`: in data set [1], the Km (as a rule, the substrate concentration at which the rate is half of its maximum) amounted to 1.3 µM and the Vmax (commonly the top rate of the reaction or transport when substrate is in excess) is 1633 pmol/min/mg.
As for `C[C@]12CC[C@@H]3c4ccc(O)cc4CC[C@H]3[C@@H]1C[C@H](O)[C@@H]2O` [EPIESTRIOL], the Drug metabolism in data set [2] and in data set [3] was 0.5 pmol/min/mg in each case. Further, in data set [4], the Km was 1170 µM. Further, the Vmax in data set [4] amounted to 2324 pmol/min/mg.
As to `C[C@]12CC[C@@H]3c4ccc(O)cc4CC[C@H]3[C@@H]1CC[C@@H]2O` [ESTRADIOL], the Drug metabolism entry in data set [5] was “metabolite_detected”.
On to `C[C@]12CC[C@@H]3c4ccc(O)cc4CC[C@H]3[C@@H]1C[C@@H](O)[C@@H]2O` [ESTRIOL], for which, in data set [6], the Drug metabolism is recorded as 4 pmol/min/mg.

The record behind these values is ChEMBL document CHEMBL3525985, “Regiospecificity and stereospecificity of human UDP-glucuronosyltransferases in the glucuronidation of estriol, 16-epiestriol, 17-epiestriol, and 13-epiestradiol” (Drug Metab Dispos, 2013).
